Experimental data: ChEMBL document CHEMBL1128522, “Phosphinic acid analogues of GABA. 2. Selective, orally active GABAB antagonists” (J Med Chem, 1995)

Tests used:
[1] = molecular target: Gamma-aminobutyric acid type B receptor subunit 1 (Rattus norvegicus, UniProt Q9Z0U4); assay: Inhibition of binding of [3H]CGP-27492 to gamma-aminobutyric acid type B receptor of rat cortex.
Rattus norvegicus [2] = species: Rattus norvegicus; assay: The compound was tested for enhancement of electrically induced release of [3H]GABA from rat cortical slices.; type: functional
Outline: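 Rat cerebral cortex slices were electrically stimulated at 2 Hz, and the increase in GABA release was measured in quadruplicate. EC150, the concentration giving a 50% increase in GABA release, came from computer-aided curve fitting. Where no EC150 was given, the value is the percent increase at 10^-4 M or 10^-5 M.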

[3] = Inhibition of [3H]5-HT binding to 5-hydroxytryptamine 1 receptor of central nervous system; details: concentration not given here
[4] = molecular target: Histamine H2 receptor (Homo sapiens) (UniProt P25021); assay: Inhibition of [3H]tiotidine binding to histamine 2 receptor of central nervous system; details: concentration not given here
Sequence of Histamine H2 receptor (Homo sapiens) (P25021 whole entry): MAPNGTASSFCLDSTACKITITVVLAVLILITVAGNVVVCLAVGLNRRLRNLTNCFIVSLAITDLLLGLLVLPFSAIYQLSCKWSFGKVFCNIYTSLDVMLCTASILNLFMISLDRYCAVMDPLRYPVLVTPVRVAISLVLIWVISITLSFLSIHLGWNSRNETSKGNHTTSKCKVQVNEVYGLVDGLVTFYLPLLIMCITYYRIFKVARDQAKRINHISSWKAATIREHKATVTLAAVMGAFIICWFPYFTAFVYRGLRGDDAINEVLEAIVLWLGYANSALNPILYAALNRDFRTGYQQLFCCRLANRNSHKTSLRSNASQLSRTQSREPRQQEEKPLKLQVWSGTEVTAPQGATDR

[5] = molecular target: Glutamate receptor ionotropic kainate (Homo sapiens) (UniProt P39086+Q16478+Q16099+Q13002+Q13003); assay: Inhibition of [3H]kainate binding to Ionotropic glutamate receptor kainate of central nervous system; type: protein-complex assay; details: concentration not given here
[6] = molecular target: Glutamate receptor ionotropic AMPA (Homo sapiens) (UniProt P48058+P42263+P42262+P42261); assay: Inhibition of [3H]-AMPA binding to Quisqualate receptor of central nervous system; type: protein-complex assay; details: concentration not given here
[7] = Inhibition of [3H]DCKA binding to N-methyl-D-aspartate glutamate receptor 1 of central nervous system; details: concentration not given here
[8] = molecular target: Histamine H1 receptor (Homo sapiens) (UniProt P35367); assay: Inhibition of [3H]doxepine binding to histamine-1 receptor of central nervous system.; details: concentration not given here
Sequence of Histamine H1 receptor (Homo sapiens) (P35367 whole entry): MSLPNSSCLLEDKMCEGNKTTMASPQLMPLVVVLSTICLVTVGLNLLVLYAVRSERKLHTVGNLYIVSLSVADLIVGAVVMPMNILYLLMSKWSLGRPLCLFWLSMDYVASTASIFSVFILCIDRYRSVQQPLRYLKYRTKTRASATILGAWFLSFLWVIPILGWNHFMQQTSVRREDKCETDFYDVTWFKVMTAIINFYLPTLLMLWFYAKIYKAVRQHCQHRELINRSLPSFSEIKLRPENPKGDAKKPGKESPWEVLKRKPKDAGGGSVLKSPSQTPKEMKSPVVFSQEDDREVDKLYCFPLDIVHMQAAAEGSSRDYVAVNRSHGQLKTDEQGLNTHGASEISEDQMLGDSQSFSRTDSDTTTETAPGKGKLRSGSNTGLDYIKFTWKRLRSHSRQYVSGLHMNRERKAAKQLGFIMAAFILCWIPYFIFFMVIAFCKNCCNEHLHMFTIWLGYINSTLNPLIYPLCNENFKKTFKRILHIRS

Rattus norvegicus [9] = species: Rattus norvegicus; assay: Enhanced electrically induced release of [3H]GABA from rat cortical slices; agonist; type: functional; details: filed as agonist
Outline: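 Electrically stimulated rat cerebral cortex slices at 2 Hz; [3H]GABA release measured. EC150 is the concentration giving a 50% increase in GABA release, obtained by computer-aided curve fitting. Run in quadruplicate; no standard deviations computed because curve slopes varied. Some entries are instead percent increase at a single concentration of 10^-4 or 10^-5 M.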

Sequence of Gamma-aminobutyric acid type B receptor subunit 1 (Q9Z0U4 whole entry): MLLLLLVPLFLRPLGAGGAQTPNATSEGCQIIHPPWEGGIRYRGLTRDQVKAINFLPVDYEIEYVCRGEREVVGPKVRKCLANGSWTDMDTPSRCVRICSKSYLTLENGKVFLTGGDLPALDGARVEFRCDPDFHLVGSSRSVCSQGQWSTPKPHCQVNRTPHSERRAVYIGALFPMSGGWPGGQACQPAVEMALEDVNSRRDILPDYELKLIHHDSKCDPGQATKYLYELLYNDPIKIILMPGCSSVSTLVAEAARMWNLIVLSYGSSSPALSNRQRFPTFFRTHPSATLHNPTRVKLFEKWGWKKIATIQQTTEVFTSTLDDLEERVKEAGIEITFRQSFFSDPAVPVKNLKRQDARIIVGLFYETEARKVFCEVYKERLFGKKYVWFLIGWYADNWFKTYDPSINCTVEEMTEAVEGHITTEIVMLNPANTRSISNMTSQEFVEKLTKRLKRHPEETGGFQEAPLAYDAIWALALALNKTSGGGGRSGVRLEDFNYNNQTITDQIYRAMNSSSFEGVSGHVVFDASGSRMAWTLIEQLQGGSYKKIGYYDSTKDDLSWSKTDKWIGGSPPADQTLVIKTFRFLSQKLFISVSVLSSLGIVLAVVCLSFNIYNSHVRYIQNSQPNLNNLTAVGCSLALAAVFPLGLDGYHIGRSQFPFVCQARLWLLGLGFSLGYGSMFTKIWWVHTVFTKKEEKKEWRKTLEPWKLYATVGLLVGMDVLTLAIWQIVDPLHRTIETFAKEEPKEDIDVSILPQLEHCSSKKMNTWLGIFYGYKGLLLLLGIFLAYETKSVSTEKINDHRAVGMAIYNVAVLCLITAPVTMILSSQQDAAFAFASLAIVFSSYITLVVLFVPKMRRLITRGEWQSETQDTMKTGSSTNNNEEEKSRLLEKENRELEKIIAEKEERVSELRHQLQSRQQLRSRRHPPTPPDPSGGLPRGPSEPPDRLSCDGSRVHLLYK

Compound	IC50 [1] [µM]	EC150 (Rattus norvegicus [2]) [µM]	also measured
CCOC(OCC)P(=O)(O)CC(CN)c1ccc(Cl)cc1 (stereo not drawn)	21	11	
NCCCP(=O)(O)Cc1ccccc1	10	5	
NCCCP(=O)(O)CC1CCCCC1	4	3	
CCCC(F)(F)P(=O)(O)CCCN	22	115	
CCCC(O)P(=O)(O)CCCN (stereo not drawn)	18	44	
CCCCP(=O)(O)CC(O)CN (stereo not drawn)	29	8	
NC[C@H](O)CP(=O)(O)CC1CCCCC1	5	2	
CCCCP(=O)(O)CCCN [SGS-742]		38	inhibition [3]: 2%; inhibition [4]: 6%; inhibition [5]: 8%; inhibition [6]: 7%; inhibition [7]: 16%; inhibition [8]: 7%
NCCCP(=O)(O)CCC1CCCCO1 (stereo not drawn)	2	30	
NCCCP(=O)(O)C1CCCO1 (stereo not drawn)	34	89	
CCOC(OCC)P(=O)(O)CCCN	27	30	
CP(=O)(O)CC(CN)c1ccc(Cl)cc1 (stereo not drawn)	9	28	
NCCCP(=O)(O)CCCN	29		
NCCCP(=O)(O)CN	50	2	
NCCCP(=O)(O)C1CCCCO1 (stereo not drawn)	39	144	
CC(=O)CCP(=O)(O)CCCN	1	4	
NCCCP(=O)(O)CC1CC1	37	53	
NC[C@@H](O)CP(=O)(O)CC1CCCCC1	6	4	
CCCCP(=O)(O)C(O)CCN (stereo not drawn)	37		
CCCOC(OCCC)P(=O)(O)CCCN	28	60	
CCCCOC(OCCCC)P(=O)(O)CCCN	20	300	
NCC(=O)CP(=O)(O)CC1CC1	14	3	
NCCC[PH](=O)O	0.005		EC150 (Rattus norvegicus [9]): Agonist
CC(C)OC(OC(C)C)P(=O)(O)CCCN	18	47	
CCOC(OCC)P(=O)(O)CC(O)CN (stereo not drawn)	16	9	

Compound	IC50 [1] [µM]	EC150 (Rattus norvegicus [2]) [µM]	also measured
NCCCP(=O)(O)CC(O)CNC(=O)c1ccccc1C(N)=O (stereo not drawn)	2	9	
NCCCP(=O)(O)CCC1CCCCC1	2	13	
CP(=O)(O)CCCN			EC150 (Rattus norvegicus [9]): Agonist
NCC(=O)CP(=O)(O)CC1CCCCC1	50	5	
CCCCP(=O)(O)CC(O)(CN)c1ccc(Cl)cc1 (stereo not drawn)	7	45	
CCOC(OCC)P(=O)(O)C[C@@H](O)CN	12	11	
CC(C)(C)P(=O)(O)CCCN	73		
NCCCP(=O)(O)Cc1ccc(F)cc1	52	10	
NCCCP(=O)(O)C(O)c1ccccc1 (stereo not drawn)	8	10	
CC(C)CP(=O)(O)CCCN	14	98	
NCCCP(=O)(O)CCc1ccccc1	10	60	
CCCCP(=O)(O)CC(C)(O)CN (stereo not drawn)	45		
CCP(=O)(O)CCCN	2	118	
CP(=O)(O)CC(O)(CN)c1ccc(Cl)cc1 (stereo not drawn)	6	30	
CCCCCCP(=O)(O)CCCN	20	14	
CCCCP(=O)(O)C(C)CCN (stereo not drawn)	341	8	
NCC(O)CP(=O)(O)CC1CCCCC1 (stereo not drawn)	5	8	
NCCCP(=O)(O)c1ccccc1	126		
NCCCP(=O)(O)Cc1ccccn1	6	30	
CCCP(=O)(O)CCCN	16	30	
NCC(O)CP(=O)(O)Cc1ccccc1 (stereo not drawn)	8	4	
NC[C@@H](O)CP(=O)(O)Cc1ccccc1	32	11	
NCCCP(=O)(O)CC1CCCCO1 (stereo not drawn)	32	12	
NC[C@H](O)CP(=O)(O)Cc1ccccc1	5	5	
CCCCP(=O)(O)CC(=O)CN		6	
